Here are results for 14 compounds from ChEMBL document CHEMBL2177082, “Identification of a promising drug candidate for the treatment of type 2 diabetes based on a P2Y(1) receptor agonist” (J Med Chem, 2012).

Active and inactive are the calls of the source. The rule behind the calls is not given here. A value given as a limit tells only on which side of the number the result lay.

Series [1] deals with Serum. In words: (§1) Half life in human serum at 40 mM by HPLC. As to conditions: 40000 µM. The class given is ADME, cell-free. Put shortly: (§2)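 Serum came from a healthy volunteer's whole blood (12 h at 4 °C, spun 1500g, stored at −80 °C). A 40 mM stock in water was mixed with serum and RPMI-1640 (1:3 serum:medium) and incubated at 37 °C for up to 24 h.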
The nature of series [2]: Metabolic stability in human serum assessed as hydrolysis of compound at 40 mM incubated for 24 hrs measured after every 1 hr over 24 hrs by HPLC. The class given is ADME, cell-free. As to conditions: read-out: Drug metabolism. Put shortly:
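40 mM stock in water, 4.5 μL, combined with 180 μL human serum (healthy volunteer) and 540 μL RPMI-1640 and incubated at 37 °C for up to 24 h. Aliquots were heated to 80 °C for 30 min, cleaned up, and analysed by HPLC. Heat-only controls were run without serum. Hydrolysis was followed from the change in HPLC peak area.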

The nature of series [3]: Half life in Tris buffer at pH 9.8 at 0.2 mg by HPLC in presence of alkaline phosphatase. The class given is physicochemical. As to conditions: in vitro. Put shortly:
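Compound 0.2 mg incubated with calf intestine alkaline phosphatase 12.5 units in Tris-HCl/MgCl2 at final pH 9.8 and 37 °C. Sampled hourly for 8 h; reaction stopped at 80 °C for 15 min. Samples passed through an anion-exchange cartridge. Half-life from change in HPLC peak area.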

Series [4] concerns Rattus norvegicus. Briefly: Antiplatelet activity in Lewis rat assessed as inhibition of ADP-induced aggregation measuring prolongation in bleeding time at 10 mg/kg body weight, po administered 30 mins prior to tail incision measured after 5 mins. The class given is functional, organism-based. Also noted: dose 10 mg/kg. The method in brief: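 Anesthetized Lewis rats (n = 5) were dosed orally 30 min before the tail was cut. Then 2 mm of tail tip was removed and the tail was placed upright in a saline-filled tube. Time to first arrest of bleeding (no bleeding for 20 s) was recorded.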

A short description of series [5]: as §1. The class given is ADME, cell-free. The method in brief: as §2
In series [6] the target is P2Y purinoceptor 1 (Meleagris gallopavo, UniProt P49652). In words: Agonist activity at turkey P2Y1R expressed in 1321N1 cells assessed as increase in intracellular calcium concentration by spectrofluorimetry. The class given is functional, cell-based. The method in brief:
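Cell suspensions were treated with nucleotide at various concentrations at 37 °C in 10 mM Hepes-buffered saline pH 7.4 with 1 mM CaCl2 and 1 mM MgCl2. Maximal [Ca2+]i rise was read by dual-excitation spectrofluorometry and fitted to give EC50. Three experiments on separate days.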

Series [7] has as its system Serum. Briefly: Ratio of half life of compound to half life of ADP in human serum at 40 mM by HPLC. As to conditions: 40000 µM. The class given is ADME, cell-free. Put shortly: as §2
In series [8] the target is P2Y purinoceptor 4 (Homo sapiens) (UniProt P51582). In words: Agonist activity at P2Y4R. The class given is functional.
In series [9] the target is P2Y purinoceptor 6 (Homo sapiens) (UniProt Q15077). In words: Agonist activity at P2Y6R. The class given is functional.
For series [10], the target named is P2Y purinoceptor 2 (Homo sapiens) (UniProt P41231). Briefly: Agonist activity at P2Y2R. The class given is functional.
Series [11] deals with Mus musculus. Briefly: Antidiabetic activity in overnight fasted CD1 mouse assessed as reduction in blood glucose level at 30 mg/kg body weight, iv administered 10 mins post glucose challenge. The class given is functional, organism-based. Also noted: dose 30 mg/kg.
Series [12] in a line: Half life in HCL/KCL buffer at pH 1.4 at 1.5 mg by HPLC. The class given is physicochemical. The method in brief:
(§3)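 Diastereomeric mixture, 1.5 mg, dissolved in 0.2 M HCl/KCl buffer adjusted to pH 1.4 and kept at 37 °C with hourly sampling. Parent HPLC peak integrated over time (TEAA/acetonitrile 88:12) and fitted to pseudo-first-order kinetics to give rate constant and t1/2.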

Series [13] in a line: Chemical stability in HCL/KCL buffer at pH 1.4 assessed as hydrolysis rate constant of compound at 1.5 mg incubated for 24 hrs measured after every 1 hr over 12 hrs by HPLC. The class given is physicochemical. As to conditions: pH 1.4, 24 h. Put shortly:
as §3

Series [14] deals with P2Y purinoceptor 1 (Rattus norvegicus) (UniProt P49651). Briefly: Agonist activity at rat P2Y1R assessed as glucose-dependent insulin secretion relative to control. The class given is functional.
The target in series [15] is T1, P2Y purinoceptor 1 (Rattus norvegicus, UniProt P49651). In words: Agonist activity at rat P2Y1R assessed as glucose-dependent insulin secretion. The class given is functional.
Series [16] has as its target T1, P2Y purinoceptor 1. Briefly: Agonist activity at rat P2Y1R expressed in HEK293 cells assessed as release of intracellular calcium by fluorescence based assay. The class given is functional, cell-based. (A change in cytosolic calcium serves as a functional read-out for many receptors and channels.)
The subject of series [17] is Platelet. Briefly: Antiplatelet activity in human platelet rich plasma assessed as inhibition of ADP-induced platelet aggregation measured after 6 mins by aggregometry. The class given is functional. Put shortly: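 Human PRP obtained by centrifuging plasma at 4400g for 30 s. PRP was incubated 15 min at 37 °C with compound (0.3–10 μM), then aggregation was induced with ADP 10 μM and read after 6 min on a platelet aggregation profiler. Prasugrel metabolite 10 μM served as positive control. One donor, duplicates.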

In series [18] the test system is Mus musculus. In words: Antidiabetic activity in db+/db- diabetic mouse model assessed as reduction in blood glucose level at 30 mg/kg body weight, iv administered 10 min post glucose challenge measured over 15 to 120 mins. The class given is functional, organism-based. Set-up: dose 30 mg/kg. Put shortly:
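Male db+/db− mice, 8 weeks old, grouped by body weight and glucose, then fasted overnight. Oral glucose 2 g/kg by gavage. Compound 30 mg/kg iv as in the naive-animal OGTT; n = 5. Blood glucose by glucometer at −30, 0, 15, 30, 60 and 120 min.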

The target in series [19] is P2Y purinoceptor 12 (Homo sapiens) (UniProt Q9H244). In words: Antagonist activity at human P2Y12R expressed in […] cells assessed as intracellular calcium level in presence of ADP. The class given is functional, cell-based.
A short description of series [20]: Antiplatelet activity in human platelet rich plasma assessed as inhibition of ADP-induced platelet aggregation at 0.3 to 10 uM measured after 6 mins by aggregometry relative to control. The class given is functional. The method in brief: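 Human platelet-rich plasma was obtained by spinning normal human plasma at 4400g for 30 s. PRP was incubated 15 min at 37 °C, then aggregation was induced with ADP (10 μM) and read after 6 min on a platelet aggregation profiler. PRP came from one subject, tested in duplicate. Prasugrel metabolite at 10 μM served as the positive control.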

In series [21] the test system is Rattus norvegicus. Briefly: Antidiabetic activity in overnight fasted Wister Han rat assessed as reduction in blood glucose level at 30 mg/kg body weight, iv administered 10 mins post glucose challenge measured within 45 mins (reference value: 155 mg/dl). The class given is functional.
Series [22] relates to Mus musculus. In words: Antiplatelet activity in Balb/c mouse assessed as inhibition of ADP-induced aggregation measuring prolongation in bleeding time at 30 mg/kg body weight, iv administered prior to tail incision measured after 5 mins relative to active clopidogrel metabolite R-361015. The class given is functional. Put shortly: (§4)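 Anaesthetised Balb/c mice given compound iv (0.3, 3 or 30 mg/kg) or saline. Five minutes later 2 mm of the tail tip was cut and the tail placed vertically in saline. Time to first arrest of bleeding (no bleeding for 20 s) was recorded. Bars are standard deviation.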

Series [23] concerns Rattus norvegicus. Briefly: Antiplatelet activity in Lewis rat assessed as inhibition of ADP-induced aggregation measuring prolongation in bleeding time at 30 mg/kg body weight, po administered 30 mins prior to tail incision measured after 5 mins. The class given is functional, organism-based. Set-up: dose 30 mg/kg. The method in brief:
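Lewis rats given compound 30 mg/kg or aspirin 10 mg/kg PO 30 min before tail incision; n = 5. 2 mm tail tip cut, tail placed in saline. Time to first bleeding arrest (20 s without bleeding) was recorded, and blood volume was judged against calibrated volumes after brief 600g spin.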

Series [24] concerns Mus musculus. Briefly: Antiplatelet activity in Balb/c mouse assessed as inhibition of ADP-induced aggregation measuring prolongation of bleeding time at 30 mg/kg body weight, iv. The class given is functional. Put shortly: as §4
The test system of series [25] is Mus musculus. In words: Antidiabetic activity in STZ treated fasted ICR mouse assessed as reduction in blood glucose level at 30 mg/kg body weight, iv administered 10 min post glucose challenge measured over 15 to 120 mins. The class given is functional, organism-based. Set-up: dose 30 mg/kg. Put shortly:
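Male ICR mice given STZ 100 mg/kg IP after 4 h fast. On day 10, after ~16 h overnight fast, oral D-glucose 1 g/kg was given at 0 min. Compound was dosed iv at 7.5, 15 or 30 mg/kg 10 min after glucose; saline controls. Blood glucose by glucometer at 15, 30, 60 and 120 min. n = 5.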

P2Y purinoceptor 4 (Homo sapiens), sequence (P51582 whole entry): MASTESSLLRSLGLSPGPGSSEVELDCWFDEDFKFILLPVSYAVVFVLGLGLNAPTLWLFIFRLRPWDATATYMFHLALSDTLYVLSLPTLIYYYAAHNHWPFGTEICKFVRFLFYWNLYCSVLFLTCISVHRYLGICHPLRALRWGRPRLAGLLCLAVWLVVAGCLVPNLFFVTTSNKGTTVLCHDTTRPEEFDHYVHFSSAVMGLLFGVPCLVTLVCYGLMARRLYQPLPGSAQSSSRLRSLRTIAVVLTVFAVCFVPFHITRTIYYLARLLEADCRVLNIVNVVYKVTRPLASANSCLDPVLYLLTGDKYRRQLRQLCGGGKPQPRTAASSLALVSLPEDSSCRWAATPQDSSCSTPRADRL
P2Y purinoceptor 2 (Homo sapiens), sequence (P41231 whole entry): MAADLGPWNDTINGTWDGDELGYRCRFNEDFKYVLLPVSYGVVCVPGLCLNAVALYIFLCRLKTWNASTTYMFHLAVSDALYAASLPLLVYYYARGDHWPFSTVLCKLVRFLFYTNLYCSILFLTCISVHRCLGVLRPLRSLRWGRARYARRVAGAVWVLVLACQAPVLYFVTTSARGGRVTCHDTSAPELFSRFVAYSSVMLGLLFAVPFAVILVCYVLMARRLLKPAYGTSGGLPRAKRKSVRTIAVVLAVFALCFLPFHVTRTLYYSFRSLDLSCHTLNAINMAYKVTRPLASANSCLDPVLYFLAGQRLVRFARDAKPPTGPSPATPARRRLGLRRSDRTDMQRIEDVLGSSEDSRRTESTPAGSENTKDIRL
P2Y purinoceptor 1 (Meleagris gallopavo, UniProt P49652), sequence (P49652 whole entry): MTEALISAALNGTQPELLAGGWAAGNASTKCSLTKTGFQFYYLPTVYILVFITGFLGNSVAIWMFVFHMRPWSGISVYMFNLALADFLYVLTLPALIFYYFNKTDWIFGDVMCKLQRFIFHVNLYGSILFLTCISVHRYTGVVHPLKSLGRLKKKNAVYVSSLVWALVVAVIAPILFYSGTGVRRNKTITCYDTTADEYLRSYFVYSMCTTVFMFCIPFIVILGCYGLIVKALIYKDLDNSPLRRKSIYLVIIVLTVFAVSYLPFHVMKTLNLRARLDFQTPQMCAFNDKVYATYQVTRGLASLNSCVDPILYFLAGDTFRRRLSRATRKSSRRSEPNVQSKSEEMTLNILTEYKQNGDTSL
P2Y purinoceptor 6 (Homo sapiens), sequence (Q15077 whole entry): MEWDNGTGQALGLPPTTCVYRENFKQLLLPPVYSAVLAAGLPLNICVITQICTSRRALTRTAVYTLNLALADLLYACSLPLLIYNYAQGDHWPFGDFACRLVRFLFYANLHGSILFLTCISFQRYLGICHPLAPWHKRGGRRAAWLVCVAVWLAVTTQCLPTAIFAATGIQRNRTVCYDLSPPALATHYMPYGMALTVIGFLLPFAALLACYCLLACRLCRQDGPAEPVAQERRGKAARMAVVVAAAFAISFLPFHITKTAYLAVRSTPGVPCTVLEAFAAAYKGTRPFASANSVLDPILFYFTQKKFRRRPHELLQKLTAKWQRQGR
T1 sequence (P49651 whole entry): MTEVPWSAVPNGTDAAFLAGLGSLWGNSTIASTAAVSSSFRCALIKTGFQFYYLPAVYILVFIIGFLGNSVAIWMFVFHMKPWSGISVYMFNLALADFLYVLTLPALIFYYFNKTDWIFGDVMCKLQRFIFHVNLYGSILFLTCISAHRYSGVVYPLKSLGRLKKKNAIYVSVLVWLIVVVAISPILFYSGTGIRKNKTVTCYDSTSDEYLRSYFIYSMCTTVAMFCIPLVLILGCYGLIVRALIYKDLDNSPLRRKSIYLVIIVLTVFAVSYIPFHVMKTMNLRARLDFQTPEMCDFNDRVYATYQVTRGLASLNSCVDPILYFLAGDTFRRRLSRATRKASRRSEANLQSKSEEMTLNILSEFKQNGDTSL
P2Y purinoceptor 1 (Rattus norvegicus), sequence (P49651 whole entry): as above
P2Y purinoceptor 12 (Homo sapiens), sequence (Q9H244 whole entry): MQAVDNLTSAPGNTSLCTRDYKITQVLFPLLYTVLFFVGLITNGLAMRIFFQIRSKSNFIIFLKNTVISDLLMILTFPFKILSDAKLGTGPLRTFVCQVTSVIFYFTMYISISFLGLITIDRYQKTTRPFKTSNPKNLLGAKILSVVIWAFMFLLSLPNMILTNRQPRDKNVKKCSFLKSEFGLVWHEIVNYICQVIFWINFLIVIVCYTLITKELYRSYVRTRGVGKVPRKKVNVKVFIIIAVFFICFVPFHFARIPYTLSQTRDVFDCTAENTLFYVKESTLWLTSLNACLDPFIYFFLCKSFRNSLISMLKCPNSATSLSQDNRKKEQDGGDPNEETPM

On to `CSc1nc(N)c2ncn([C@@H]3O[C@H](COP(=O)(O)OP(=O)(O)O)[C@@H](O)[C@H]3O)c2n1`, for which the t1/2 in series [1] was 23 h; in series [3] it was 4.5 h. Also, in series [2], the metabolised at 24 h, 40000 µM came out at 50%.

On to `CC(=O)Oc1ccccc1C(=O)O`, for which the inhibition entry in series [4] is “Active”.

Regarding `B[P@@](=O)(OC[C@H]1O[C@@H](n2cnc3c(N)nc(SC)nc32)[C@H](O)[C@@H]1O)OP(=O)(O)OP(=O)(O)OC[C@H]1O[C@@H](n2cnc3c(N)nc(SC)nc32)[C@H](O)[C@@H]1O.CCCCN(CCCC)CCCC.CCCCN(CCCC)CCCC.CCCCN(CCCC)CCCC`, the half-life (usually how long it takes for the measured level to halve) at 40000 µM in [5] is 14 h. In addition, the concentration giving a half-maximal response (EC50) (usually the concentration giving half of the maximal effect) in series [6] is 140 nM. Besides, in series [7], the Ratio came to 7.

Consider `BP(=O)(OC[C@H]1O[C@@H](n2cnc3c(N)ncnc32)[C@H](O)[C@@H]1O)OP(=O)(O)O` (stereo not given in full), for which the outcome in [8], in [9] and in series [10] was inactive.

`B[P@](=O)(OC[C@H]1O[C@@H](n2cnc3c(N)nc(SC)nc32)[C@H](O)[C@@H]1O)OP(=O)(O)OP(=O)(O)OC[C@H]1O[C@@H](n2cnc3c(N)nc(SC)nc32)[C@H](O)[C@@H]1O.CCCCN(CCCC)CCCC.CCCCN(CCCC)CCCC.CCCCN(CCCC)CCCC` (single isomer, unassigned) showed a half-life at 40000 µM in series [5] of 14 h. Besides, in [6], the EC50 came out at 190 nM. Further, the Ratio in [7] was found to be 7.

Turning to `B[P@](=O)(OC[C@H]1O[C@@H](n2cnc3c(N)nc(SC)nc32)[C@H](O)[C@@H]1O)OP(=O)(O)O`, the concentration for a half-maximal effect (EC50) in series [6] is 1100 nM. For the same compound, the result in [11] was inactive.

`[BH3-]P(=O)(OC[C@H]1O[C@@H](n2cnc3c(N)nc(SC)nc32)[C@H](O)[C@@H]1O)OP(=O)([O-])[O-].[Na+].[Na+].[Na+]` (mixture of isomers): the result in [8], in series [9] and in series [10] was inactive. In series [12], the half-life is 7.3 h. In addition, the metabolised at 24 h, 40000 µM in series [2] came to 30%. Besides, the Drug degradation in series [13] is listed as 2 ×10⁻⁵ /s.

As to `[BH3-][P@@](=O)(OC[C@H]1O[C@@H](n2cnc3c(N)ncnc32)[C@H](O)[C@@H]1O)OP(=O)([O-])[O-].[Na+].[Na+].[Na+]`, the t1/2 in series [1] was 3.5 h; in series [3], 4.2 h. Besides, the concentration giving a half-maximal response (EC50) in [6] came to 220 nM.

With `B[P@@](=O)(OC[C@H]1O[C@@H](n2cnc3c(N)nc(SC)nc32)[C@H](O)[C@@H]1O)OP(=O)(O)OP(=O)(O)O`, the fold change (FC) in [14] came out at 9. The EC50 in [15] was 28.1 nM; in [16], 2.6 nM.

As to `BP(=O)(OC[C@H]1O[C@@H](n2cnc3c(N)nc(SC)nc32)[C@H](O)[C@@H]1O)OP(=O)(O)OP(=O)(O)OC[C@H]1O[C@@H](n2cnc3c(N)nc(SC)nc32)[C@H](O)[C@@H]1O.CCCCN(CCCC)CCCC.CCCCN(CCCC)CCCC.CCCCN(CCCC)CCCC` (mixture of isomers), the outcome in series [8], in [9] and in series [10] was inactive.

With `Nc1ncnc2c1ncn2[C@@H]1O[C@H](COP(=O)(O)OP(=O)(O)O)[C@@H](O)[C@H]1O` [ADENOSINE DIPHOSPHATE], the t1/2 in series [1] amounted to 2 h; in [3], 4 h.

In [5], `[BH3-][P@@](=O)(OC[C@H]1O[C@@H](n2cnc3c(N)nc(SC)nc32)[C@H](O)[C@@H]1O)OP(=O)([O-])[O-].[Na+].[Na+].[Na+]` had a half-life at 40000 µM greater than 24 h. Moreover, the inhibition result in series [17] and in series [23] was “Active” throughout. Moreover, the result in [18], in series [19] and in series [25] was Active. Also, the figures for the “fold change (FC)” value in series [20] and in series [22] were 3 and 1.5, respectively. Besides, in series [21], the Activity worked out at 87 mg/dL. In addition, the t1/2 in series [3] is 6 h. In addition, the Time in series [24] is listed as 16 min.

Regarding `B[P@](=O)(OC[C@H]1O[C@@H](n2cnc3c(N)ncnc32)[C@H](O)[C@@H]1O)OP(=O)(O)O`, the EC50 in [6] was found to be 960 nM.

As to `CC(=O)Oc1cc2c(s1)CCN(C(C(=O)C1CC1)c1ccccc1F)C2` (stereo not given), the Time in series [24] is listed as 9 min.
